Measured values reported in ChEMBL document CHEMBL1240469, “In vitro and in vivo studies on stilbene analogs as potential treatment agents for colon cancer” (Eur J Med Chem, 2010).
The source made the active and inactive calls. No cut-off for these calls is given here.

What was measured:
Caco-2 = assay: Cytotoxicity against human Caco-2 cells after 3 days by [3H]thymidine incorporation assay; type: functional, cell-based
Method in brief: (§1)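 Cells kept in DMEM with 10% FBS at 37 °C, 5% CO2, then plated at 20,000 cells/well. Exposed to a range of concentrations for 3 days at 37 °C, final DMSO 0.1% or less, with DMSO controls. IC50 reported.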

HT-29 [1] = assay: Cytotoxicity against human HT-29 cells after 3 days by [3H]thymidine incorporation assay; type: functional, cell-based; method in brief: as §1
Serum = assay: Drug level in SCID mouse serum at 10 mg/kg, ip by GC-MS analysis; type: ADME, organism-based; design: dose 10 mg/kg, route intraperitoneal; conditions: in vivo
Method in brief: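 Blood taken at autopsy from xenografted SCID mice after 3 weeks of daily i.p. dosing at 10 mg/kg. Serum (50 μL) was incubated with 1 M sodium acetate pH 5 for 60 min at 37 °C, extracted 3× with ethyl acetate, dried and redissolved. Analysed by GC-MS on a DB-5 column, with quantification against external-standard calibration curves at m/z 255, 298 or 270. Values given as mean ± std.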

Mus musculus = assay: Toxicity in SCID mouse assessed as effect on body weight at 10 mg/kg, ip qd for 3 weeks (reference value: 20.4 +/- 0.4 g); type: organism-based; design: dose 10 mg/kg, route intraperitoneal; conditions: in vivo, 504 h
HT-29 [2] = assay: Antitumor activity against human HT-29 cells xenografted in SCID mouse assessed as reduction tumor weight at 10 mg/kg, ip qd for 3 weeks (reference value: 0.72 +/- 0.1 g); type: functional; conditions: route intraperitoneal
HT-29 [3] = assay: Antitumor activity against human HT-29 cells xenografted in SCID mouse assessed as reduction tumor volume at 10 mg/kg, ip qd for 3 weeks (reference value: 1087 +/- 138.9 mm'3); type: functional; conditions: route intraperitoneal
HT-29 [4] = assay: Reduction of proliferating cell nuclear antigen level in human HT-29 cells by Western blotting; type: functional, cell-based
Method in brief: (§2)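 Xenograft tumors from treated SCID mice were homogenized in lysis buffer and pooled by group. Primary antibodies (PCNA or p27) were applied overnight at 4 °C, followed by HRP secondary for 1 h. Bands detected by chemiluminescence, with β-actin as loading control.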

HT-29 [5] = assay: Induction of apoptosis in human HT-29 cells assessed as PARP cleavage; type: functional, cell-based
HT-29 [6] = assay: Up-regulation of p27 expression level in human HT-29 cells by Western blotting; type: functional, cell-based; method in brief: as §2
HT-29 [7] = assay: Induction of apoptosis in human HT-29 cells assessed as caspase3 activity; type: functional, cell-based
HT-29 [8] = assay: Up-regulation of p27 expression level in human HT-29 cells by immunohistochemistry analysis; type: functional, cell-based
Method in brief: (§3)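 Paraffin sections of xenograft tumors, 4 μm thick, incubated overnight with anti-PCNA (1:1000) or anti-p27 (1:50), then biotinylated secondary, avidin-biotin peroxidase and diaminobenzidine, with hematoxylin counterstain. Five random fields per slide were imaged at 400×. PCNA was reported as labeling index (positive cells/total ×100, averaged per tumor); p27 as integrated optical density averaged per tumor and per group; ± SE.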

HT-29 [9] = assay: Reduction of proliferating cell nuclear antigen level in human HT-29 cells by immunohistochemistry analysis; type: functional, cell-based; method in brief: as §3

SMILES	IC50 (Caco-2) [µM]	IC50 (HT-29 [1]) [µM]	Drug uptake (Serum) [ng/mL]	also measured
COc1ccc(/C=C\c2cc(O)cc(O)c2)cc1	> 30	> 30		
COc1cc(/C=C\c2ccc(F)cc2)cc(OC)c1	> 10	> 10		
COc1cc(/C=C/c2ccc(N)cc2)cc(OC)c1			99	
COc1cc(/C=C\c2ccc(N)cc2)cc(OC)c1			109.1	
COc1ccc(/C=C\c2cc(OC)cc(OC)c2)cc1 [8Z-3,4',5-TRIMETHOXYSTILBENE]	0.08	0.04	15.5	Activity (Mus musculus): 19.8 g; Activity (HT-29 [2]): 0.61 g; Activity (HT-29 [3]): 1023.6 mm3
COc1cc(/C=C/c2ccc(OC3OC(CO)C(O)C(O)C3O)cc2)cc(OC)c1 (stereo not drawn)	> 10	> 10		
COc1ccc(/C=C/c2cc(OC)cc(OC)c2)cc1 [TRISMETHOXYRESVERATROL]	12	16.1	69.9	Activity (HT-29 [4]): Active; Activity (Mus musculus): 19.5 g; Activity (HT-29 [5]): inactive; Activity (HT-29 [2]): 0.57 g; Activity (HT-29 [6]): Active; Activity (HT-29 [7]): inactive; Activity (HT-29 [3]): 590.3 mm3; Activity (HT-29 [8]): Active; Activity (HT-29 [9]): Active
COc1cc(/C=C/c2ccc(O)cc2)cc(OC)c1 [PTEROSTILBENE]	14.5	23.8		
COc1cc(/C=C/c2ccc(S)cc2)cc(OC)c1	> 10	> 10		
COc1cc(/C=C/c2ccc(F)cc2)cc(OC)c1	> 10	> 10		
COc1ccc(/C=C/c2cc(O)cc(O)c2)cc1 [RESVERATROL 4'-METHYL ETHER]	> 30	24.5		
COc1cc(O)cc(/C=C/c2ccc(O)cc2)c1	19.2	33.5		
COC(=O)c1ccc(/C=C\c2cc(OC)cc(OC)c2)cc1			18.8	
COC(=O)c1ccc(/C=C/c2cc(OC)cc(OC)c2)cc1			54.6	
